{"source": "ChEMBL document CHEMBL4689842", "about": "“EUbOPEN Chemogenomics Library wave 1” (2021)", "test_system": "HEK-293T", "experiment": "Multiplex assay against HEK293T;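 on Population Tubulin-Different-Phenotype (%): share of the cells with healthy nuclei that show this phenotype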", "format": "toxicity, cell-based", "details": "human", "summary_of_the_method": "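Hoechst33342, BioTracker Green Microtubule Cytoskeleton Dye, MitoTracker Red and Annexin V Alexa Fluor 680 were added to live cells at seeding, and imaging on a CQ1 microscope at 37°C and 5% CO2 followed compound addition. Gating by CellPathfinder machine learning separated cells into Hoechst high-intensity objects or normal cells, then normal cells into healthy, pyknosed or fragmented nuclei, then pyknosed cells into mitotic or apoptotic. Per cents of healthy-nucleus cells are reported for the tubulin, mitochondrial-mass and membrane-permeability phenotypes.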", "key": {"[1]": {"details": "12 h, 1 µM, compound concentration 1 uM, replicate 1"}, "[2]": {"details": "12 h, 1 µM, compound concentration 1 uM, replicate 2"}, "[3]": {"details": "12 h, 10 µM, compound concentration 10 uM, replicate 1"}, "[4]": {"details": "12 h, 10 µM, compound concentration 10 uM, replicate 2"}, "[5]": {"details": "24 h, 1 µM, compound concentration 1 uM, replicate 1"}, "[6]": {"details": "24 h, 1 µM, compound concentration 1 uM, replicate 2"}, "[7]": {"details": "24 h, 10 µM, compound concentration 10 uM, replicate 1"}, "[8]": {"details": "24 h, 10 µM, compound concentration 10 uM, replicate 2"}, "[9]": {"details": "48 h, 1 µM, compound concentration 1 uM, replicate 1"}, "[10]": {"details": "48 h, 1 µM, compound concentration 1 uM, replicate 2"}, "[11]": {"details": "48 h, 10 µM, compound concentration 10 uM, replicate 1"}, "[12]": {"details": "48 h, 10 µM, compound concentration 10 uM, replicate 2"}}, "note": "Several values for one entry are separate records, joined by “and”; a condition that tells them apart may be missing. Identical values can stand only once."}
{"smiles": "CS(=O)(=O)N1CCCC(NC(=O)[C@H](CCC2CCCCC2)NC(=O)c2ccc(CNC(=O)c3cnc4ccccn34)cc2)C1", "note": "(some centres undefined) [SR-302]", "values": [{"measurement": "Population Apoptotic (%)", "setting": "[1]", "result": "40% [middle of 4 runs]"}, {"measurement": "Population Fragmented Nuclei (%)", "setting": "[1]", "result": "13% [middle of 4 runs]"}, {"measurement": "Population Hoechst High Intensity Objects (%)", "setting": "[1]", "result": "14% [middle of 4 runs]"}, {"measurement": "Population Membrane Permeable-Phenotype (%)", "setting": "[1]", "result": "3% and 2%"}, {"measurement": "Population Mitotic Cells (%)", "setting": "[1]", "result": "65% [middle of 4 runs]"}, {"measurement": "Population Normal (%)", "setting": "[1]", "result": "86% and 85% and 81%"}, {"measurement": "Total Cell Count", "setting": "[1]", "result": "519 [middle of 4 runs]"}, {"measurement": "Population Apoptotic (%)", "setting": "[2]", "result": "17% [middle of 4 runs]"}, {"measurement": "Population Fragmented Nuclei (%)", "setting": "[2]", "result": "8% and 5%"}, {"measurement": "Population Healthy Nuclei (%)", "setting": "[2]", "result": "48% [middle of 4 runs]"}, {"measurement": "Population Hoechst High Intensity Objects (%)", "setting": "[2]", "result": "6% and 3% and 2%"}, {"measurement": "Population Mitotic Cells (%)", "setting": "[2]", "result": "88% [middle of 4 runs]"}, {"measurement": "Population Normal (%)", "setting": "[2]", "result": "93% and 96% and 97%"}, {"measurement": "Population Apoptotic (%)", "setting": "[3]", "result": "65% [middle of 4 runs]"}, {"measurement": "Population Fragmented Nuclei (%)", "setting": "[3]", "result": "13% and 12% and 16%"}, {"measurement": "Population Hoechst High Intensity Objects (%)", "setting": "[3]", "result": "16% [middle of 4 runs]"}, {"measurement": "Population Membrane Permeable-Phenotype (%)", "setting": "[3]", "result": "7% and 4% and 3%"}, {"measurement": "Population Mitotic Cells (%)", "setting": "[3]", "result": "35% [middle of 4 runs]"}, {"measurement": "Population Normal (%)", "setting": "[3]", "result": "85% and 83% and 77% and 86%"}, {"measurement": "Total Cell Count", "setting": "[3]", "result": "331 [middle of 4 runs]"}, {"measurement": "Population Healthy Nuclei (%)", "setting": "[4]", "result": "30% and 36% and 87%"}, {"measurement": "Population Membrane Permeable-Phenotype (%)", "setting": "[4]", "result": "12% and 8%"}, {"measurement": "Population Mitotic Cells (%)", "setting": "[4]", "result": "52% [middle of 4 runs]"}, {"measurement": "Population Normal (%)", "setting": "[4]", "result": "95% and 90% and 94% and 97%"}, {"measurement": "Population Tubulin-Different-Phenotype (%)", "setting": "[4]", "result": "93% [middle of 4 runs]"}, {"measurement": "Population Apoptotic (%)", "setting": "[5]", "result": "52% [middle of 4 runs]"}, {"measurement": "Population Fragmented Nuclei (%)", "setting": "[5]", "result": "13% [middle of 4 runs]"}, {"measurement": "Population Hoechst High Intensity Objects (%)", "setting": "[5]", "result": "15% and 14% and 24%"}, {"measurement": "Population Membrane Permeable-Phenotype (%)", "setting": "[5]", "result": "4% and 3% and 2%"}, {"measurement": "Population Mitotic Cells (%)", "setting": "[5]", "result": "64% [middle of 4 runs]"}, {"measurement": "Population Normal (%)", "setting": "[5]", "result": "84% and 85% and 75%"}, {"measurement": "Population Healthy Nuclei (%)", "setting": "[6]", "result": "65% [middle of 4 runs]"}, {"measurement": "Population Membrane Permeable-Phenotype (%)", "setting": "[6]", "result": "11% and 7% and 5%"}, {"measurement": "Population Mitotic Cells (%)", "setting": "[6]", "result": "76% and 75% and 93%"}, {"measurement": "Population Normal (%)", "setting": "[6]", "result": "95% and 97% and 96% and 98%"}, {"measurement": "Population Apoptotic (%)", "setting": "[7]", "result": "63% and 66% and 26%"}, {"measurement": "Population Fragmented Nuclei (%)", "setting": "[7]", "result": "18% [middle of 4 runs]"}, {"measurement": "Population Hoechst High Intensity Objects (%)", "setting": "[7]", "result": "17% [middle of 4 runs]"}, {"measurement": "Population Mitotic Cells (%)", "setting": "[7]", "result": "36% and 33% and 73%"}, {"measurement": "Population Normal (%)", "setting": "[7]", "result": "82% and 84% and 81% and 89%"}, {"measurement": "Total Cell Count", "setting": "[7]", "result": "335 [middle of 4 runs]"}, {"measurement": "Population Fragmented Nuclei (%)", "setting": "[8]", "result": "3% and 6%"}, {"measurement": "Population Healthy Nuclei (%)", "setting": "[8]", "result": "44% and 77% and 50%"}, {"measurement": "Population Membrane Permeable-Phenotype (%)", "setting": "[8]", "result": "13% and 6% and 5%"}, {"measurement": "Population Mitotic Cells (%)", "setting": "[8]", "result": "94% and 46% and 37%"}, {"measurement": "Population Normal (%)", "setting": "[8]", "result": "98% and 97% and 91% and 95%"}, {"measurement": "Population Tubulin-Different-Phenotype (%)", "setting": "[8]", "result": "56% and 88% and 94%"}, {"measurement": "Population Apoptotic (%)", "setting": "[9]", "result": "46% and 31% and 58%"}, {"measurement": "Population Fragmented Nuclei (%)", "setting": "[9]", "result": "25% and 16% and 23%"}, {"measurement": "Population Healthy Nuclei (%)", "setting": "[9]", "result": "24% and 43% and 23%"}, {"measurement": "Population Hoechst High Intensity Objects (%)", "setting": "[9]", "result": "11% and 24%"}, {"measurement": "Population Membrane Permeable-Phenotype (%)", "setting": "[9]", "result": "1% and 0%"}, {"measurement": "Population Mitochondria Different-Phenotype (%)", "setting": "[9]", "result": "42% and 44% and 58%"}, {"measurement": "Population Mitotic Cells (%)", "setting": "[9]", "result": "53% and 68% and 41%"}, {"measurement": "Population Normal (%)", "setting": "[9]", "result": "88% and 76%"}, {"measurement": "Population Pyknosed Nuclei (%)", "setting": "[9]", "result": "49% and 40% and 53%"}, {"measurement": "Population Tubulin-Different-Phenotype (%)", "setting": "[9]", "result": "18% and 29% and 41%"}, {"measurement": "Total Cell Count", "setting": "[9]", "result": "293 and 638 and 325"}, {"measurement": "Population Apoptotic (%)", "setting": "[10]", "result": "30% and 16% and 25%"}, {"measurement": "Population Fragmented Nuclei (%)", "setting": "[10]", "result": "5% and 6% and 7%"}, {"measurement": "Population Healthy Nuclei (%)", "setting": "[10]", "result": "81% and 84% and 82%"}, {"measurement": "Population Hoechst High Intensity Objects (%)", "setting": "[10]", "result": "5% and 4%"}, {"measurement": "Population Membrane Permeable-Phenotype (%)", "setting": "[10]", "result": 3, "unit": "%"}, {"measurement": "Population Mitochondria Different-Phenotype (%)", "setting": "[10]", "result": "9% and 8% and 10%"}, {"measurement": "Population Mitotic Cells (%)", "setting": "[10]", "result": "69% and 83% and 74%"}, {"measurement": "Population Normal (%)", "setting": "[10]", "result": "94% and 95%"}, {"measurement": "Population Pyknosed Nuclei (%)", "setting": "[10]", "result": "12% and 9% and 10%"}, {"measurement": "Population Tubulin-Different-Phenotype (%)", "setting": "[10]", "result": "16% and 27%"}, {"measurement": "Total Cell Count", "setting": "[10]", "result": "344 and 689 and 583"}, {"measurement": "Population Apoptotic (%)", "setting": "[11]", "result": "64% and 65% and 62%"}, {"measurement": "Population Fragmented Nuclei (%)", "setting": "[11]", "result": "23% and 21% and 33%"}, {"measurement": "Population Healthy Nuclei (%)", "setting": "[11]", "result": "18% and 20% and 19%"}, {"measurement": "Population Hoechst High Intensity Objects (%)", "setting": "[11]", "result": "22% and 18%"}, {"measurement": "Population Membrane Permeable-Phenotype (%)", "setting": "[11]", "result": "3% and 0%"}, {"measurement": "Population Mitochondria Different-Phenotype (%)", "setting": "[11]", "result": "90% and 100% and 97%"}, {"measurement": "Population Mitotic Cells (%)", "setting": "[11]", "result": "35% and 34% and 37%"}, {"measurement": "Population Normal (%)", "setting": "[11]", "result": "77% and 81%"}, {"measurement": "Population Pyknosed Nuclei (%)", "setting": "[11]", "result": "58% and 57% and 47%"}, {"measurement": "Population Tubulin-Different-Phenotype (%)", "setting": "[11]", "result": "96% and 95%"}, {"measurement": "Total Cell Count", "setting": "[11]", "result": "360 and 347 and 256"}, {"measurement": "Population Apoptotic (%)", "setting": "[12]", "result": "61% and 73% and 52%"}, {"measurement": "Population Fragmented Nuclei (%)", "setting": "[12]", "result": "4% and 5% and 8%"}, {"measurement": "Population Healthy Nuclei (%)", "setting": "[12]", "result": "69% and 75% and 71%"}, {"measurement": "Population Membrane Permeable-Phenotype (%)", "setting": "[12]", "result": 1, "unit": "%"}, {"measurement": "Population Mitochondria Different-Phenotype (%)", "setting": "[12]", "result": "89% and 83%"}, {"measurement": "Population Mitotic Cells (%)", "setting": "[12]", "result": "38% and 26% and 47%"}, {"measurement": "Population Normal (%)", "setting": "[12]", "result": "97% and 95% and 92%"}, {"measurement": "Population Pyknosed Nuclei (%)", "setting": "[12]", "result": "26% and 19%"}, {"measurement": "Total Cell Count", "setting": "[12]", "result": "310 and 372 and 210"}]}
